Screens deposited in PubChem BioAssay by several laboratories.
CHT inh: inhibitors of human choline transporter CHT | CHT-expressing cells, membrane potential dye, choline response; hits give low values | hit rate 0.86% among 310,000 | Q9GZV3 | B-score at 10 µM;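 active = B-score over 3 SD under the library average, and starting fluorescence ratio not unusually high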;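 note: choline stimulus applied at its EC90 after an EC20 pre-addition; B-score computed on integrated fluorescence ratio after choline addition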
IMP-1 inhibitor: blocks Pseudomonas aeruginosa IMP-1 metallo-beta-lactamase; inhibition, % at 5.6 µM; hit rate 0.45% among 290,000; AID 1556; purified IMP-1, nitrocefin hydrolysis, epi-absorbance fluorescence;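 active = inhibition above the mean plus 3 SD of all compounds in the same screening run, cut at about 4.5% in these data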;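 note: 0% = IMP-1 with DMSO and 100% = DMSO wells lacking enzyme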
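Assay system: purified recombinant IMP-1 beta-lactamase. Input: IMP-1 0.2 nM before substrate addition. Buffer or medium: Zinc- and detergent-supplemented HEPES buffer, pH 7.1. Schedule: 25 °C, 15 min preincubation, 25 min reaction. Signal: Epi-absorbance fluorescence, 480 nm excitation, 530 nm emission. Evaluation: percent inhibition from optical density relative to buffer-blank wells.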
TMEM16A inh: blocks the mouse calcium-activated chloride channel TMEM16A; Q8BHY3; HEK293 TMEM16A/YFP iodide influx fluorescence, ionomycin; normalized B-score (activity score, 25-100; higher = stronger inhibition) at 10 µM; hit rate 1.2% among 310,000; AID 588511;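 active = ratio plate-corrected score three or more library SD toward inhibition, starting fluorescence score within five deviations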;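 note: score derived from kinetic fluorescence span divided by baseline fluorescence per well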
Target sequence (Q8BHY3 whole entry, looked up): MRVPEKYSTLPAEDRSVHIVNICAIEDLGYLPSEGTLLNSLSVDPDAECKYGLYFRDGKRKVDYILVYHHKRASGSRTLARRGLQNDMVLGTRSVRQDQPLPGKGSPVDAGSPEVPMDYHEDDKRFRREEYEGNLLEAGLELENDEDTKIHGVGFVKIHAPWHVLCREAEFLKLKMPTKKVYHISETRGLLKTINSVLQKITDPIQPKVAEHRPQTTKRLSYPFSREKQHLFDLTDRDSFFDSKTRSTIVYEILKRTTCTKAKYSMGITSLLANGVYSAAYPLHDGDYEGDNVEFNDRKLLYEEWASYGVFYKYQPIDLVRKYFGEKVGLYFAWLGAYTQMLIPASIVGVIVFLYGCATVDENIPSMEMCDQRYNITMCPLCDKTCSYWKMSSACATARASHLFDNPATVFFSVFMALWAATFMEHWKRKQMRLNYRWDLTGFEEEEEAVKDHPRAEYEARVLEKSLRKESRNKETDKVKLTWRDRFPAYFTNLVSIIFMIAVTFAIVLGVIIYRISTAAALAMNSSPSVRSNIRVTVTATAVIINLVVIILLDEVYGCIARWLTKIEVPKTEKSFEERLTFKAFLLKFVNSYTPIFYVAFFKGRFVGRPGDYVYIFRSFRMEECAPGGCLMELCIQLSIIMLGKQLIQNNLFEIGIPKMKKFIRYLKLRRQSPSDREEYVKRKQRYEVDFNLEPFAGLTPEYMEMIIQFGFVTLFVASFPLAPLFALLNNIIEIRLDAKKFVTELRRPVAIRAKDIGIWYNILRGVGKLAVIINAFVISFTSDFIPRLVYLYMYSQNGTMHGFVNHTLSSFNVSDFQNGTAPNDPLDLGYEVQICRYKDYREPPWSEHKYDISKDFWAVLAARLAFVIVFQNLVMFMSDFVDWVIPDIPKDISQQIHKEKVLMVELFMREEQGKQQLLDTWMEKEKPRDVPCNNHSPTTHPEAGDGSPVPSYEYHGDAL
CHT PAM: allosteric activators of human choline transporter CHT | Q9GZV3 | hit rate 0.49% among 310,000 | B-score at 10 µM | CHT-expressing cells, membrane potential dye, choline EC20; hits give high values; LV-AA mutant CHT in HEK293 cells;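 active = initial fluorescence not abnormally high and integrated response B-score, plate-corrected, over 3 SD above library mean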
VIM-2 inhibitor: inhibitors of Pseudomonas aeruginosa VIM-2 metallo-beta-lactamase | inhibition, % at 5.6 µM | hit rate 0.89% among 290,000 | AID 1527 | purified VIM-2, nitrocefin hydrolysis, epi-absorbance fluorescence;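 active = inhibition above the mean of all tested compounds plus 3 SD, cutoff set per screening run, cut at about 7.5% in these data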;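 note: red hydrolysis product quenches plate fluorescence so inhibitors raise well fluorescence; 0% = enzyme with DMSO and 100% = DMSO without enzyme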
ANO1 activ: activates or potentiates the mouse TMEM16A chloride channel. HEK293 TMEM16A/YFP-H148Q/I152L, iodide quench fluorescence; hits give low values. B-score at 10 µM. hit rate 0.3% among 340,000. AID 623877;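 active = fluorescence-ratio B-score plate-corrected deviation score at least 3 library SD below zero, with starting fluorescence score within 5 deviations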;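 note: channel opened by trigger with iodide after compound preincubation; score built on the fluorescence ratio of max minus min over baseline; more negative score means more quench and so TMEM16A activation or potentiation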
CHT inh conf: human CHT inhibition, confirmatory screen. CHT activity remaining % of control (hits give low values), % at 10 µM. AID 493221. shares compounds with CHT inh. CHT-expressing cells, choline membrane potential dye; LV-to-AA substituted CHT, HEK293 cells. hit rate 70% among 2,400;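 active = choline transporter activity left, mean of duplicates at 10 µM, below buffer-only control mean minus 3 SD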;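 note: depolarization triggered by choline at its EC90 following an EC20 pre-addition; 0% = hemicholinium-3 full block and 100% = buffer-only control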
HEK293 MPD ctr: activity in parental HEK293 cells lacking CHT | membrane potential dye, choline response; active = decrease or increase beyond buffer ±3SD | membrane potential ratio readout (active if shifted either direction beyond buffer ±3SD; no single direction) at 10 µM | shares compounds with CHT inh | hit rate 4% among 2,400;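 note: parental cells lack the transporter so any hit is non-specific; ratio is peak minus trough fluorescence over baseline after EC90 choline challenge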
Starred values were filed as active, the others as inactive; i = inactive; . = no result given. An excerpt weighted towards active compounds, which were near 3.4% of everything screened.

SMILES	CHT inh	IMP-1 inhibitor	TMEM16A inh	CHT PAM	VIM-2 inhibitor	ANO1 activ	CHT inh conf	HEK293 MPD ctr
O=C(CCNC(=O)c1ccco1)Nc1ccc(Cl)cc1F	i	-2.7	i	i	-0.5	i	.	.
CCc1ccc(C(=O)Nc2ccc(OC)c(S(=O)(=O)N3CCCCC3)c2)cc1	.	.	.	.	.	i	.	.
Cc1cc(C(=O)O)cc(S(=O)(=O)Nc2ccccc2C(=O)NC2CC2)c1C	.	.	.	.	.	i	.	.
CCCn1c(SCc2cc(=O)oc3ccc4ccccc4c23)n[nH]c1=O	-5.38*	-1.7	i	i	3.1	i	i	i
N#Cc1c(NC(=O)CN2CCCCC2)sc2c1CCC2	i	-2.1	i	i	-1.3	i	.	.
Cc1cccc(C)c1-n1cccc1/C=C1/C(=N)N2C(=NC1=O)SN=C2S(C)(=O)=O	-5.49*	-1.5	25*	i	-2.2	i	50.5%*	i
COCCCN(C(=O)CSCC(=O)Nc1ccc(C)cc1)c1c(N)n(Cc2ccccc2)c(=O)[nH]c1=O	.	.	.	.	.	i	.	.
CCOC(=O)N1CCN(C(=O)CCCn2c(=S)[nH]c3ccc(Br)cc3c2=O)CC1	-5.32*	-4.3	i	i	-6.3	i	55.2%*	i
O=C(CSc1cccc(C(F)(F)F)c1)NCc1ccccc1	-5.8*	-0.9	i	i	-1.0	i	i	i
CCCCN(CCCC)CCCNC(=O)C12CN(Cc3ccccc3)CC1C(c1cccc([N+](=O)[O-])c1)=NO2 (configuration not stated)	-10.5*	-2.0	i	i	-1.7	i	15.2%*	i
O=S(=O)(c1ccccc1F)N1CCN(CCc2ccccc2)CC1	-6.82*	-3.1	i	i	-1.1	i	48.4%*	i
COC(=O)c1cc(NS(=O)(=O)c2ccc(NC(C)=O)cc2)ccc1Cl	i	0.2	i	i	0.8	i	.	.
CNC(=O)[C@H]1O[C@@H](n2cnc3c(NCc4cccc(I)c4)ncnc32)[C@H](O)[C@@H]1O	-5.15*	.	i	i	.	i	44.1%*	i
CCc1ccccc1NC(=O)NCc1ccc2c(c1)OCO2	i	-2.2	i	i	0.1	i	.	.
NC(=O)COC(=O)c1ccc(Cl)c(S(=O)(=O)N2CCN(c3ccc(F)cc3)CC2)c1	-7.11*	-2.3	i	i	-2.4	i	59.4%*	i
O=C(c1ccc(Cl)c(S(=O)(=O)N2CCCC2)c1)N1CCN(c2ccccc2)CC1	-6.02*	-3.6	i	i	-2.6	i	42.3%*	i
CN(C(=O)c1ccc(NC(=O)Cc2ccc(NC(=O)C3CCCN(C(=O)CCc4ccccc4)C3)cc2)cc1)C1CC1 (configuration not stated)	.	.	.	.	.	i	.	.
O=C(COC(=O)c1ccc(OC(F)F)cc1)NCc1cccs1	.	.	.	.	.	i	.	.
COc1ccccc1NC1=Nc2cccc3cccc1c23	i	-4.0	i	i	-3.4	i	.	.
CCc1ccc(-n2c(SCc3c(C)noc3C)nnc2-c2ccncc2)cc1	-5.09*	-2.1	i	i	-2.8	i	i	i
COC(=O)c1cccc(NC(=O)c2ccc(S(=O)(=O)N3CCN(C)CC3)cc2)c1	-5.06*	-1.8	i	i	1.4	i	32.6%*	i
Cc1nnc(NC(=O)c2nc(S(=O)(=O)Cc3ccccc3)ncc2Cl)s1	-10.7*	-1.1	i	i	-3.0	i	27.5%*	i
CN(C)S(=O)(=O)Oc1cccc(C(=O)Nc2ccccc2Cl)c1	i	-1.8	i	i	-2.4	i	.	.
COc1ccc(-c2noc(N3CCC(C(=O)Nc4ccc(OC)cc4OC)CC3)n2)cc1	-6.64*	1.2	i	i	1.1	i	i	i
C=CCSc1nnc(-c2ccncc2)n1-c1ccc(OCC)cc1	-5.46*	-1.8	i	i	-6.0	i	59.2%*	-8.42*
SMILES	CHT inh	IMP-1 inhibitor	TMEM16A inh	CHT PAM	VIM-2 inhibitor	ANO1 activ	CHT inh conf	HEK293 MPD ctr
O=S(=O)(NCc1csc(-c2cccs2)n1)c1ccc(Cl)cc1	-6.63*	-3.9	i	i	-1.7	i	70.3%*	i
COc1ccccc1NC(=O)NCCN1CCN(c2cccc(Cl)c2)CC1	i	-1.3	i	i	-0.3	i	.	.
Cc1noc(C)c1COC(=O)c1ccccc1Sc1ccccc1C#N	-6.14*	-4.5	i	i	-2.1	i	i	i
O=C(N/N=C\c1cccs1)c1ccccc1-n1cccc1	-5.34*	-0.3	i	i	2.1	i	i	i
CCCCn1c(SCc2nnc(-c3ccccc3)o2)nc2c1c(=O)n(C)c(=O)n2C	-5.64*	-4.0	i	i	-3.2	i	34.1%*	i
Cc1ccc2cc3c(NS(=O)(=O)c4cccc5nonc45)nn(CC(C)C)c3nc2c1	-5.96*	-3.9	i	i	-3.3	i	64.5%*	i
CCC(C)NC(=O)c1cc2c(=O)[nH]c3ccc(C)cc3c2s1 (configuration not stated)	i	-1.4	i	i	3.8	i	.	.
Nc1c(C(=O)N2CCCCCC2)oc2ccccc12	i	-2.8	i	i	0.7	i	.	.
CN(C)c1ccc(/C=C2\Oc3ccc(C#Cc4cccc(N)c4)cc3C2=O)cc1	.	.	.	.	.	i	.	.
O=C(CN(C(=O)CCC(=O)Nc1nccs1)c1cccc(F)c1)NCCc1ccccc1	i	-2.8	i	i	-3.7	i	.	.
O=C(CCOc1ccccc1)Nc1ccnn1C1CCN(CCc2ccccc2)CC1	i	1.6	i	i	2.7	i	.	.
COc1ccc(C(CNC(=O)c2oc3ccc(OC)cc3c2C)N2CCCC2)cc1 (configuration not stated)	i	.	i	i	.	i	.	.
N#CCCN(C(=O)CN1CCN(S(=O)(=O)c2ccc(Cl)s2)CC1)c1ccc(F)cc1	.	.	.	.	.	i	.	.
O=C(CCC(=O)N(CC(=O)NC1CCCCC1)c1ccc(F)cc1)Nc1ccccn1	i	-2.0	i	i	0.8	i	.	.
